Data as given in publication PMC11301096 (iScience, 2024).
No end group written: not given here. *: point of attachment. Biotin = O=C1N[C@H]2[C@H](CS[C@H]2CCCCC(=O)*)N1

Assays:
Hep 3B cells = assay: CCK-8 proliferative activity; type: cell-based, human; details: read-out: IC50, proliferation; CCK-8, 48 h, mean of n = 3
In short: (§1)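 Cells grown in DMEM with 10% FBS and 1% antibiotics at 37°C, 5% CO2; log-phase cells used. Seeded at 4×10^3/well for 24 h, then exposed to graded doses of test compound (DMSO stock) for 48 h. CCK-8 reagent added for 1–2 h in the dark; absorbance read at 450 nm. Three independent experiments.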

Huh7 cells = assay: CCK-8 proliferative activity; type: cell-based, human; details: read-out: IC50, proliferation; CCK-8, 48 h, mean of n = 3
In short: as §1

[1] = tested on: human normal hepatocyte L-O2; assay: CCK-8 proliferative activity; type: cell-based; details: 10 μM and 20 μM BO1, CCK-8, 48 h
In short: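 Normal hepatocytes seeded at 4×10^3/well and incubated 24 h, then exposed to test compound for 48 h. CCK-8 reagent added for 1–2 h protected from light; absorbance measured at 450 nm. Three independent experiments.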

L-O2 cells [2] = assay: Cell cycle analysis by flow cytometry; type: cell-based, human; details: 20 μM BO1, 48 h
In short: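 Cells (5×10^5 per 100 mm dish) attached for 24 h, then exposed to test compound for 48 h. Cell pellets fixed in 70% ethanol for 4 h and washed twice with PBS. Stained with a DNA-content quantitation kit; cell-cycle distribution read by flow cytometry.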

L-O2 cells [3] = assay: Hoechst 33258 staining; type: cell-based, human; details: 20 μM BO1, 48 h
In short: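 Seeded at 4×10^4 cells/well for 24 h, then treated 48 h. Fixed in 4% tissue fixative for 15 min and stained with Hoechst 33258 for 5 min. Washed twice with PBS; nuclei viewed by fluorescence microscopy.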

[4] = In vivo xenograft model, toxicity read-outs; set-up: species or system BALB/c-Nude mice; details: BO1 4.57 mg/kg intraperitoneally every other day, two weeks, n = 6
In short: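 Four-week-old male nude mice acclimatised 7 days, then implanted subcutaneously with 2×10^6 Hep 3B cells; randomised into two groups of 6. Once tumours reached 100 mm3, given 200 μL saline or test compound intraperitoneally every other day, with weighing and tumour measurement. Killed after two weeks; serum taken for ALT, AST and creatinine.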

HSP90A = HSP90A (Homo sapiens, UniProt P07900); assay: Biotinylated pull-down with western blot; type: binding; details: compared to samples extracted with IgG; cell extracts, 4°C, 12 h
In short: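 Bead-bound biotin-labelled test compound (4°C, 3 h) rotated with cell extracts at 4°C for 12 h. Beads washed in ice-cold NT2 buffer (4°C, 5 min), then four more washes. Bound proteins eluted with protein elution buffer plus DTT at 37°C for 2 h. Eluates analysed by LC-MS and western blot, with an IgG pull-down as negative control.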

Substance	IC50 (Hep 3B cells)	IC50 (Huh7 cells)	activity of normal hepatocytes (proliferative activity) [1]	cell cycle progression (L-O2 cells [2])	nuclear fluorescence staining (L-O2 cells [3])	histopathological examination of major organs (heart, liver, spleen, and kidney), H&E [4]	serum alanine aminotransferase (ALT) activity [4]	serum aspartate aminotransferase (AST) activity [4]	serum creatinine (CREA) activity [4]	HSP90A in samples pulled by bio-BO1 (western blot) (HSP90A)
GIGSAILSAGKSIIKGLAKGLAEHF-NH2 [BO1, Bombinin-BO1]	15.2 µM	24.9 µM	no significant change	not significantly affected	no significant changes	normal findings	comparable to those of control mice	comparable to those of control mice	comparable to those of control mice	
bio-BO1: Biotin-labeled BO1 (Biotin-GIGSAILSAGKSIIKGLAKGLAEHF-NH2; SMILES CC[C@H](C)[C@H](NC(=O)CNC(=O)CCCC[C@@H]1SC[C@@H]2NC(=O)N[C@@H]21)C(=O)NCC(=O)N[C@@H](CO)C(=O)N[C@@H](C)C(=O)N[C@H](C(=O)N[C@@H](CC(C)C)C(=O)N[C@@H](CO)C(=O)N[C@@H](C)C(=O)NCC(=O)N[C@@H](CCCCN)C(=O)N[C@@H](CO)C(=O)N[C@H](C(=O)N[C@H](C(=O)N[C@@H](CCCCN)C(=O)NCC(=O)N[C@@H](CC(C)C)C(=O)N[C@@H](C)C(=O)N[C@@H](CCCCN)C(=O)NCC(=O)N[C@@H](CC(C)C)C(=O)N[C@@H](C)C(=O)N[C@@H](CCC(=O)O)C(=O)N[C@@H](Cc1c[nH]cn1)C(=O)N[C@@H](Cc1ccccc1)C(N)=O)[C@@H](C)CC)[C@@H](C)CC)[C@@H](C)CC)										significantly detected
